Results from ChEMBL document CHEMBL1955770, “Inhibition of S/G2 phase CDK4 reduces mitotic fidelity” (J Biol Chem, 2006).

Legend:
[1] = target: Ephrin type-A receptor 5 (Homo sapiens) (UniProt P54756); test: Inhibition of EPHA5 at 1 uM
[2] = target: 3-phosphoinositide-dependent protein kinase 1 (Homo sapiens) (UniProt O15530); test: Inhibition of PDPK1 at 1 uM
[3] = target: Mitogen-activated protein kinase 12 (Homo sapiens) (UniProt P53778); test: Inhibition of p38-gamma at 1 uM
[4] = target: Membrane-associated tyrosine- and threonine-specific cdc2-inhibitory kinase (Homo sapiens) (UniProt Q99640); test: Inhibition of PKMYT1 at 1 uM
[5] = target: Mitogen-activated protein kinase 1 (Homo sapiens) (UniProt P28482); test: Inhibition of ERK2 at 1 uM
[6] = target: Calcium/calmodulin-dependent protein kinase kinase 2 (Homo sapiens) (UniProt Q96RR4); test: Inhibition of CAMKK2 at 1 uM
[7] = target: Serine/threonine-protein kinase 36 (Homo sapiens) (UniProt Q9NRP7); test: Inhibition of STK36 at 1 uM
[8] = target: Mitogen-activated protein kinase 11 (Homo sapiens) (UniProt Q15759); test: Inhibition of p38-beta at 1 uM
[9] = target: Phosphorylase b kinase gamma catalytic chain, skeletal muscle/heart isoform (Homo sapiens) (UniProt Q16816); test: Inhibition of PHKG1 at 1 uM
[10] = target: Serine/threonine-protein kinase 17A (Homo sapiens) (UniProt Q9UEE5); test: Inhibition of STK17A at 1 uM
[11] = target: Dual specificity protein kinase CLK2 (Homo sapiens) (UniProt P49760); test: Inhibition of CLK2 at 1 uM
[12] = target: Ribosomal protein S6 kinase alpha-5 (Homo sapiens) (UniProt O75582); test: Inhibition of RPS6KA5 Kin.Dom.1 at 1 uM
[13] = target: Death-associated protein kinase 2 (Homo sapiens) (UniProt Q9UIK4); test: Inhibition of DAPK2 at 1 uM
[14] = target: Fibroblast growth factor receptor 1 (Homo sapiens) (UniProt P11362); test: Inhibition of FGFR1 at 1 uM
[15] = target: Proto-oncogene tyrosine-protein kinase Src (Homo sapiens, UniProt P12931); test: Inhibition of SRC at 1 uM
[16] = target: cAMP-dependent protein kinase catalytic subunit alpha (Homo sapiens) (UniProt P17612); test: Inhibition of PKA catalytic subunit alpha at 1 uM
[17] = target: Calcium/calmodulin-dependent protein kinase type 1D (Homo sapiens) (UniProt Q8IU85); test: Inhibition of CAMK1D at 1 uM
Summary of the method: (§1)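 Competition binding screen across a kinase panel with compound at 1 μM. Read-out is % competition. Kinases not hit at this concentration were scored '<50'. No Kd was determined for hits.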

[18] = target: Serine/threonine-protein kinase 16 (Homo sapiens) (UniProt O75716); test: Inhibition of STK16 at 1 uM
[19] = test system: Serine/threonine-protein kinase B-raf (Homo sapiens), P15056 [V600E]; test: Inhibition of BRAF(V600E) at 1 uM; summary of the method: as §1
[20] = target: RAC-alpha serine/threonine-protein kinase (Homo sapiens) (UniProt P31749); test: Inhibition of AKT1 at 1 uM; summary of the method: as §1
[21] = target: Tyrosine-protein kinase SYK (Homo sapiens) (UniProt P43405); test: Inhibition of SYK at 1 uM
[22] = target: Serine/threonine-protein kinase ULK3 (Mus musculus) (UniProt Q3U3Q1); test: Inhibition of mouse ULK3 at 1 uM
[23] = target: Ribosomal protein S6 kinase alpha-3 (Homo sapiens) (UniProt P51812); test: Inhibition of RPS6KA3 Kin.Dom.1 at 1 uM
[24] = target: Ephrin type-A receptor 6 (Homo sapiens) (UniProt Q9UF33); test: Inhibition of EPHA6 at 1 uM
[25] = target: STE20-like serine/threonine-protein kinase (Homo sapiens) (UniProt Q9H2G2); test: Inhibition of SLK at 1 uM
[26] = target: Tyrosine-protein kinase Fyn (Homo sapiens) (UniProt P06241); test: Inhibition of FYN at 1 uM
[27] = target: Calcium/calmodulin-dependent protein kinase type II subunit delta (Homo sapiens) (UniProt Q13557); test: Inhibition of CAMK2D at 1 uM; summary of the method: as §1
[28] = target: Serine/threonine-protein kinase 17B (Homo sapiens) (UniProt O94768); test: Inhibition of STK17B at 1 uM
[29] = target: Casein kinase I isoform gamma-2 (Homo sapiens) (UniProt P78368); test: Inhibition of CSNK1G2 at 1 uM
[30] = target: Ephrin type-A receptor 7 (Homo sapiens) (UniProt Q15375); test: Inhibition of EPHA7 at 1 uM
[31] = target: Casein kinase I isoform gamma-1 (Homo sapiens) (UniProt Q9HCP0); test: Inhibition of CSNK1G1 at 1 uM
[32] = target: Dual specificity protein kinase CLK1 (Homo sapiens) (UniProt P49759); test: Inhibition of CLK1 at 1 uM
[33] = target: Tyrosine-protein kinase Lyn (Homo sapiens) (UniProt P07948); test: Inhibition of LYN at 1 uM
[34] = target: Cytoplasmic tyrosine-protein kinase BMX (Homo sapiens) (UniProt P51813); test: Inhibition of BMX at 1 uM; summary of the method: as §1
[35] = target: Aurora kinase A (Homo sapiens) (UniProt O14965); test: Inhibition of AURKA at 1 uM; summary of the method: as §1
[36] = target: Ephrin type-A receptor 2 (Homo sapiens) (UniProt P29317); test: Inhibition of EPHA2 at 1 uM
[37] = target: Tyrosine-protein kinase HCK (Homo sapiens) (UniProt P08631); test: Inhibition of HCK at 1 uM
[38] = target: Ephrin type-B receptor 4 (Homo sapiens) (UniProt P54760); test: Inhibition of EPHB4 at 1 uM
[39] = target: Fibroblast growth factor receptor 3 (Homo sapiens) (UniProt P22607); test: Inhibition of FGFR3 at 1 uM
[40] = target: AP2-associated protein kinase 1 (Homo sapiens) (UniProt Q2M2I8); test: Inhibition of AAK1 at 1 uM
[41] = target: Vascular endothelial growth factor receptor 2 (Homo sapiens) (UniProt P35968); test: Inhibition of VEGFR2 at 1 uM
[42] = target: Mitogen-activated protein kinase 14 (Homo sapiens) (UniProt Q16539); test: Inhibition of p38-alpha at 1 uM
[43] = target: Tyrosine-protein kinase ITK/TSK (Homo sapiens) (UniProt Q08881); test: Inhibition of ITK at 1 uM
[44] = target: Serine/threonine-protein kinase pim-2 (Homo sapiens) (UniProt Q9P1W9); test: Inhibition of PIM2 at 1 uM
[45] = target: Receptor-interacting serine/threonine-protein kinase 2 (Homo sapiens) (UniProt O43353); test: Inhibition of RIPK2 at 1 uM
[46] = target: Cyclin-dependent kinase 16 (Homo sapiens) (UniProt Q00536); test: Inhibition of PCTK1 at 1 uM

Chain of Mitogen-activated protein kinase 14 (Homo sapiens) (Q16539 whole entry): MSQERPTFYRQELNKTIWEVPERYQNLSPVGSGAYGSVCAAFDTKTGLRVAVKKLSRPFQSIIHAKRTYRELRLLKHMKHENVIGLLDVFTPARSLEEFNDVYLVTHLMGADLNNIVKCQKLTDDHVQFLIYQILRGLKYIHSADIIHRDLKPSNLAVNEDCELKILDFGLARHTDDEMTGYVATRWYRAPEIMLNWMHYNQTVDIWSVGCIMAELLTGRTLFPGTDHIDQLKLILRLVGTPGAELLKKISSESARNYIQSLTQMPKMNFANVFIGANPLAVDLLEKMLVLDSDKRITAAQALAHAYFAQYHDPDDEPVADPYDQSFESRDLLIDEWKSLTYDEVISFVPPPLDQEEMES
Chain of Mitogen-activated protein kinase 1 (Homo sapiens) (P28482 whole entry): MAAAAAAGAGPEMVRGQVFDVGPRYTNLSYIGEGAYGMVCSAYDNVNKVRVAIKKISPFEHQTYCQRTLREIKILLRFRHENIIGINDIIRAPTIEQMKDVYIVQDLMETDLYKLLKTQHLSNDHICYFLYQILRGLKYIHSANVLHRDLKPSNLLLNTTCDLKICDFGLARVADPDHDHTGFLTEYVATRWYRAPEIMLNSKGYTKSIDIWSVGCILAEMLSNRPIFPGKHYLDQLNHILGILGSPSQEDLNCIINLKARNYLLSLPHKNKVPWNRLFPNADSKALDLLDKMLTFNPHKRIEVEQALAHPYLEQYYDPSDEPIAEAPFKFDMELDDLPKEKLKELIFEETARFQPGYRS
Chain of Serine/threonine-protein kinase B-raf (Homo sapiens), P15056 [V600E] (P15056 whole entry V600E): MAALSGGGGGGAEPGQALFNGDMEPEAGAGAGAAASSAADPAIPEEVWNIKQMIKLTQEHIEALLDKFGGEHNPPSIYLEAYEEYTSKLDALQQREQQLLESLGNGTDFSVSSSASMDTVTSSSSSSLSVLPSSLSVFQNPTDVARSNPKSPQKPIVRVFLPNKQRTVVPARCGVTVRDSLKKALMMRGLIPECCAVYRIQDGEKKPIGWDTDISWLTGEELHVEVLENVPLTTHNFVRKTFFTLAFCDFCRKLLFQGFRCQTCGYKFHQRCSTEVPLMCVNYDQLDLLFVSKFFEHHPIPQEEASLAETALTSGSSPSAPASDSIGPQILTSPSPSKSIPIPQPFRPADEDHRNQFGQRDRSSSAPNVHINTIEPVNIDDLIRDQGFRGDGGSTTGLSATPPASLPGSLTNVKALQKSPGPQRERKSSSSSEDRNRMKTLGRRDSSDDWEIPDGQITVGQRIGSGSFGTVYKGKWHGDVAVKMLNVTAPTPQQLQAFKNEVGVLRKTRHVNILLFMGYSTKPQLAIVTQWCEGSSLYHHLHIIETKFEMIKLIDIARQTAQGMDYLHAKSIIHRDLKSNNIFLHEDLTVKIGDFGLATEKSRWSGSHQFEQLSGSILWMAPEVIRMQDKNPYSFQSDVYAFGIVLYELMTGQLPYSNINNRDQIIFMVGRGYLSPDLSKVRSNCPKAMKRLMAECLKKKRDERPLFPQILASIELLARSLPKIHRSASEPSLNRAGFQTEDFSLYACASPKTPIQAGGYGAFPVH
Chain of Fibroblast growth factor receptor 1 (Homo sapiens) (P11362 22-822 limits assumed): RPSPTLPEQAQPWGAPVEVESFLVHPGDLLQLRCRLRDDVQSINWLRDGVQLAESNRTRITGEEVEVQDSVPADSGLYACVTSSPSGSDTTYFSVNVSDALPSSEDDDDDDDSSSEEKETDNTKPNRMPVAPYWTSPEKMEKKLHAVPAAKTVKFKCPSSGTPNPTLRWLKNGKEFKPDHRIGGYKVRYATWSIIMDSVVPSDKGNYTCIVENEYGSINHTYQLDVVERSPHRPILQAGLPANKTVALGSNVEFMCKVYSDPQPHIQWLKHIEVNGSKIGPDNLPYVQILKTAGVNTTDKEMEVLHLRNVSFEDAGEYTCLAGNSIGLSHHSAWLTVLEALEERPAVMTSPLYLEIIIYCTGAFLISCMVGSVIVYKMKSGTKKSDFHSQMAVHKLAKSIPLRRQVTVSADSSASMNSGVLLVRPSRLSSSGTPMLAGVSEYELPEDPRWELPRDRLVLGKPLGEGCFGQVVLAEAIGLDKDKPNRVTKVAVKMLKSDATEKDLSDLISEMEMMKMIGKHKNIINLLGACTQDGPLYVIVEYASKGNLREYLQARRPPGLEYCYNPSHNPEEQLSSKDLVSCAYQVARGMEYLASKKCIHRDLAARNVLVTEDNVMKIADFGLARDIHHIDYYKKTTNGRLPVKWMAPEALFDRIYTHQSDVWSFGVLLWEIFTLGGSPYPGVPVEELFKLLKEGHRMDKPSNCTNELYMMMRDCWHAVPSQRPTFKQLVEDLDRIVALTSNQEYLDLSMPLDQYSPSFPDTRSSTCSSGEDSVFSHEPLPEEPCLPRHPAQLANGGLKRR
Chain of Phosphorylase b kinase gamma catalytic chain, skeletal muscle/heart isoform (Homo sapiens) (Q16816 whole entry, looked up, canonical isoform): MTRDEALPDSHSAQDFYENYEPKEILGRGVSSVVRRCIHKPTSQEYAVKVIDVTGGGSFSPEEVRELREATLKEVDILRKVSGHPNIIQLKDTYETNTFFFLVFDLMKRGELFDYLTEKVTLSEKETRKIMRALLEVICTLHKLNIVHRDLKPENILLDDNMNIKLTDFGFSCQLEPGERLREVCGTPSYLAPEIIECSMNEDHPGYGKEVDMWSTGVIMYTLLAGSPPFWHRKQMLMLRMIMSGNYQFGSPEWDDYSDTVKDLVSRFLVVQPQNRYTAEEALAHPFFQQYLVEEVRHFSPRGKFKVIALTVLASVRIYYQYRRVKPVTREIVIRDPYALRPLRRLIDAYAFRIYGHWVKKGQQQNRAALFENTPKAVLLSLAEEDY
Chain of Tyrosine-protein kinase Fyn (Homo sapiens) (P06241 2-537 limits assumed): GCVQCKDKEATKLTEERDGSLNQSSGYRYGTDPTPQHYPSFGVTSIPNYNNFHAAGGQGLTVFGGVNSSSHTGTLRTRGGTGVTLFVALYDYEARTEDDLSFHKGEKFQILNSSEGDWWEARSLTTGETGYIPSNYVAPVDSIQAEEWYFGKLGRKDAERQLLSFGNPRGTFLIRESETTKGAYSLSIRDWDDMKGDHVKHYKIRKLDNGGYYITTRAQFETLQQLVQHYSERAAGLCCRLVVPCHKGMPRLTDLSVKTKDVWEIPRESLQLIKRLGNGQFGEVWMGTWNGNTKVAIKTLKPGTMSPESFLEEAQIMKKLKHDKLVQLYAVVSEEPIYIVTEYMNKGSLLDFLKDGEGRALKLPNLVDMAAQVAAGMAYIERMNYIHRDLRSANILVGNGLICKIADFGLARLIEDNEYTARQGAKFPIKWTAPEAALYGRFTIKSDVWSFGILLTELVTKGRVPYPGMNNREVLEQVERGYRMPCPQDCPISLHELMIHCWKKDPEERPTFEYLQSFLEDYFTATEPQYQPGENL
Chain of Ephrin type-A receptor 6 (Homo sapiens) (Q9UF33 whole entry): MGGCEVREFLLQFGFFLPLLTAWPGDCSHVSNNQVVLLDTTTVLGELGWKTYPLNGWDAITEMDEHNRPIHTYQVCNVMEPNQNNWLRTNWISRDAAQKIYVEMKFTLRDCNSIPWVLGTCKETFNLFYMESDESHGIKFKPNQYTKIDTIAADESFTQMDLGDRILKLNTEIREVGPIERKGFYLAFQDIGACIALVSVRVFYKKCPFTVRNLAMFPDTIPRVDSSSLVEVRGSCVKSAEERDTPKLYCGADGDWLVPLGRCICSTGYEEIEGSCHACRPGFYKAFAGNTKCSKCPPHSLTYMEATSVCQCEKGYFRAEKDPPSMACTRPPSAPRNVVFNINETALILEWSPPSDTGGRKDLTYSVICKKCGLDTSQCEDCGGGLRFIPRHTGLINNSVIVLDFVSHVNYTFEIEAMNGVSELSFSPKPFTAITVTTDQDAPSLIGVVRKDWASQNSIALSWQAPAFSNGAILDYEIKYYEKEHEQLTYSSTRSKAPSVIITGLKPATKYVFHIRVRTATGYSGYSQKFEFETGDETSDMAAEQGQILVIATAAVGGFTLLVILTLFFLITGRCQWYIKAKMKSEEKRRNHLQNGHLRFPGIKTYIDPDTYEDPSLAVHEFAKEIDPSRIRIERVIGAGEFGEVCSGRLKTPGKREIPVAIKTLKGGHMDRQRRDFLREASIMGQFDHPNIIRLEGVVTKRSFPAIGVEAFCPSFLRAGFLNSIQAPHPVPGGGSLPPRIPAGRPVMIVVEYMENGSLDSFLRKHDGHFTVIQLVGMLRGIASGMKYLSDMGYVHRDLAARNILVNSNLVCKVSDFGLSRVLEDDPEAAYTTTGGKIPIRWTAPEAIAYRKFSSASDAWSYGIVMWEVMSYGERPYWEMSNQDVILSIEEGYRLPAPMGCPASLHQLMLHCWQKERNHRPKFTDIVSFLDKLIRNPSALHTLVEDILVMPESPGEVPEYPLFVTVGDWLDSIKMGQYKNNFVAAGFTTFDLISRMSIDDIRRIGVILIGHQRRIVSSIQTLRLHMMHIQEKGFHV
Chain of Membrane-associated tyrosine- and threonine-specific cdc2-inhibitory kinase (Homo sapiens) (Q99640 whole entry): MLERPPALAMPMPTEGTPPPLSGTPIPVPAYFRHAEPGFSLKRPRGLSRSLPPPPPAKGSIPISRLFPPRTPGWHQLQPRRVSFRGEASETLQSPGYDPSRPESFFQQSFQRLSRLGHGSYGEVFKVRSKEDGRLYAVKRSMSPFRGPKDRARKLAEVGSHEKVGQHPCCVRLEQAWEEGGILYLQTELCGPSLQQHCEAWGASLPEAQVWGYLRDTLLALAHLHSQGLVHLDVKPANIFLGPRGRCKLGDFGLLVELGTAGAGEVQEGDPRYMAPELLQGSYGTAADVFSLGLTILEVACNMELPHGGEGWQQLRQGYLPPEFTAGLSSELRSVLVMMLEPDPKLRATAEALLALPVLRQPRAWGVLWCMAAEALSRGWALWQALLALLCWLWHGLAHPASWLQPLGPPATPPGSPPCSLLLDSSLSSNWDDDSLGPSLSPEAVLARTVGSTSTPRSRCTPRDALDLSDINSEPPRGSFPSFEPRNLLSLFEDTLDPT

With `CN1CCN(c2ccc(Nc3nc(N)c(C(=O)c4ccc5c(c4)OCCO5)s3)cc2)CC1` the inhibition [1] was < 50%, the inhibition [2] was < 50% and the inhibition [3] was < 50%. The inhibition [4] was < 50%, the inhibition [5] was < 50% and the inhibition [6] was < 50%. The inhibition [7] was 86%, the inhibition [8] was < 50% and the inhibition [9] was < 50%. The inhibition [10] was 89%, the inhibition [11] was 100% and the inhibition [12] was < 50%. The inhibition [13] was < 50%, the inhibition [14] was < 50% and the inhibition [15] was < 50%. For the same compound, the inhibition [16] was < 50%, the inhibition [17] was < 50% and the inhibition [18] was 87%. The inhibition [19] was < 50%, the inhibition [20] was < 50% and the inhibition [21] was < 50%. For the same compound, the inhibition [22] was < 50%, the inhibition [23] was < 50% and the inhibition [24] was < 50%. The inhibition [25] was 99%, the inhibition [26] was < 50% and the inhibition [27] was < 50%. For the same compound, the inhibition [28] was < 50%, the inhibition [29] was 99% and the inhibition [30] was < 50%. For the same compound, the inhibition [31] was 98%, the inhibition [32] was 100% and the inhibition [33] was < 50%. For the same compound, the inhibition [34] was < 50%, the inhibition [35] was < 50% and the inhibition [36] was < 50%. The inhibition [37] was < 50%, the inhibition [38] was < 50% and the inhibition [39] was < 50%. For the same compound, the inhibition [40] was 84%, the inhibition [41] was < 50% and the inhibition [42] was < 50%. The inhibition [43] was < 50%, the inhibition [44] was < 50% and the inhibition [45] was < 50%. The inhibition [46] was 99%.
